ED50, Activity and EC50 data for seven compounds are collected here from ChEMBL document CHEMBL3351942, “Rexinoids isolated from Sophora tonkinensis with a gene expression profile distinct from the synthetic rexinoid bexarotene” (J Nat Prod, 2014).

SMILES strings stand for the structures. Calls of active or inactive are those of the source. The rule behind the calls is not given here.

Assay [1] has as its target T1, Retinoic acid receptor RXR-alpha (Homo sapiens) (UniProt P19793).
T1 sequence (whole entry): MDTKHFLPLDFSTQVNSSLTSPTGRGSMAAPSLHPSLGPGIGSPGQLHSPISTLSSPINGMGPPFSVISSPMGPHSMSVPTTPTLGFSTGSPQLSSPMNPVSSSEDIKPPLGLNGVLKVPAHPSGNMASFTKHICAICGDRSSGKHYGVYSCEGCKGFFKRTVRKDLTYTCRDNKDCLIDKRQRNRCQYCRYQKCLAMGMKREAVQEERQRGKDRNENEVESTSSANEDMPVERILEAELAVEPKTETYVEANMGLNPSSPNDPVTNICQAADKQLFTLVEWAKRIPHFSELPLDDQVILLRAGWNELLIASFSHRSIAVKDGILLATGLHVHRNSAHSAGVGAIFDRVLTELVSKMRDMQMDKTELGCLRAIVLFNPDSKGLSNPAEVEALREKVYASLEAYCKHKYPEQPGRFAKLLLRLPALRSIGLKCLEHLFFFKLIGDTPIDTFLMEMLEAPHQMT
Briefly: (§1) Agonist activity at human RXR-alpha expressed in HEK293 cells coexpressing with pCMX-beta-gal after 24 to 48 hrs by luciferase reporter gene assay. The class given is cell-based. The gist of the method:
(§2)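 HEK293 cells transfected by calcium phosphate with 60 ng pCMX-hRXR-α, 150 ng CRBPII-tk-Luc and 30 ng pCMX-β-gal plus carrier pUC18 (600 ng DNA per well). After 8 h the cells were washed and exposed to compound in medium with 10% FBS for 24−48 h. Luciferase was normalized to β-galactosidase. Triplicate or quadruplicate; representative of three independent experiments; EC50 from dose-response.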
(In general: A reporter such as luciferase makes a cellular process visible.)

Assay [2] has as its target T1, Retinoic acid receptor RXR-alpha (Homo sapiens). Briefly: Agonist activity at human RXR-alpha expressed in HEK293 cells coexpressing with pCMX-beta-gal at 10 uM after 24 to 48 hrs by luciferase reporter gene assay. The class given is cell-based.
In assay [3] the test system is RAW264.7. Briefly: Activation of RXR/LXR heterodimer in mouse RAW264.7 cells assessed as increase in ABCA1 mRNA level at 1 uM by quantitative RT-PCR analysis. The class given is cell-based. The method in brief:
(§3)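 RAW264.7 macrophages in DMEM/10% FBS, exposed 24 h with or without LXR agonist T0901317; ABCA1 mRNA by SYBR green qRT-PCR, β-actin-normalized, fold vs vehicle; means ± SD of three determinants, one of three independent experiments; one-way ANOVA, Bonferroni.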

The subject of assay [4] is RAW264.7. Briefly: Activation of RXR/LXR heterodimer in mouse RAW264.7 cells assessed as potentiation of T0901317-induced increase in ABCA1 mRNA level at 1 uM by quantitative RT-PCR analysis. The class given is cell-based. The method in brief: as §3
Assay [5] relates to F9. Briefly: Activation of RXR/RAR heterodimer in mouse F9 cells assessed as increase in CYP26A1 mRNA level at 1 uM by quantitative RT-PCR analysis. The class given is cell-based. The method in brief: (§4)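 F9 teratocarcinoma cells on 0.2% gelatin-coated dishes in DMEM/10% FBS; 24 h exposure with or without atRA (0.1 μM). CYP26A1 mRNA by qRT-PCR normalized to β-actin, fold vs vehicle; means ± SD of three determinants, one of three experiments; ANOVA/Bonferroni.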

The test system of assay [6] is F9. Briefly: Activation of RXR/RAR heterodimer in mouse F9 cells assessed as increase in CYP26A1 mRNA level at 1 uM by quantitative RT-PCR analysis in presence of atRA. The class given is cell-based. The gist of the method:
as §4

For the next assay, the species on record is Homo sapiens. Briefly: Activation of RXR/VDR heterodimer in human hepatoma cells assessed as increase in CYP24A1 mRNA level at 1 uM by quantitative RT-PCR analysis. The class given is cell-based. The method in brief:
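HLE hepatoma cells treated 24 h with or without VD3 (0.1 μM); CYP24A1 mRNA by SYBR green qRT-PCR normalized to β-actin (delta-delta Ct), fold over vehicle; means ± SD of three determinants, representative of three experiments.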

Another assay concerns 3T3-L1. Briefly: Activation of PPARgamma/RXR heterodimer in mouse 3T3-L1 cell assessed as induction of adipogenesis at 1 uM after 6 days by Oil red O-staining. The class given is cell-based. The method in brief:
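3T3-L1 cells grown to confluence, 2 days later induced 48 h with 10% FBS, 5 μg/mL insulin, 0.25 μM dexamethasone, 0.5 mM IBMX, then 48 h insulin-only medium; compounds in DMSO added to postdifferentiation medium for 4 days. Formalin-fixed (10%, 1 h, RT), stained with Oil red O, washed, visualized.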

The nature of assay [7]: Activation of LXR in mouse C2C12 cells assessed as induction of lipoprotein lipase mRNA expression at 1 uM after 24 hrs by quantitative RT-PCR analysis. The class given is cell-based. The method in brief: (§5)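 C2C12 myoblasts grown in DMEM/10% FBS, differentiated at confluence in 2% horse serum, medium changed every other day for 5 days; myotubes treated 24 h with or without T0901317 (1 μM). Total RNA, DNase-treated, oligo(dT) RT from 0.5 μg, SYBR green qPCR; normalized to β-actin (delta-delta Ct), fold over vehicle; mean ± SD of four determinants, one of two experiments.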

A short description of assay [8]: Activation of LXR in mouse C2C12 cells assessed as induction of lipoprotein lipase mRNA expression at 1 uM after 24 hrs in presence of T0901317 by quantitative RT-PCR analysis. The class given is cell-based. The gist of the method: as §5
Assay [9] can be described thus: Activation of LXR in mouse C2C12 cells assessed as induction of SREBP1 mRNA expression at 1 uM after 24 hrs in presence of T0901317 by quantitative RT-PCR analysis. The class given is cell-based. The gist of the method: as §5
Assay [10] can be described thus: Activation of LXR in mouse C2C12 cells assessed as induction of FAS mRNA expression at 1 uM after 24 hrs in presence of T0901317 by quantitative RT-PCR analysis. The class given is cell-based. The method in brief: as §5
Assay [11] can be described thus: Activation of LXR in mouse C2C12 cells assessed as induction of ApoD mRNA expression at 1 uM after 24 hrs in presence of T0901317 by quantitative RT-PCR analysis. The class given is cell-based. The method in brief: as §5
The nature of assay [12]: Activation of LXR in mouse C2C12 cells assessed as induction of ABCA1 mRNA expression at 1 uM after 24 hrs in presence of T0901317 by quantitative RT-PCR analysis. The class given is cell-based. The method in brief:
as §5

A short description of assay [13]: Activation of LXR in mouse C2C12 cells assessed as induction of ApoE mRNA expression at 1 uM after 24 hrs in presence of T0901317 by quantitative RT-PCR analysis. The class given is cell-based. The method in brief:
as §5

Assay [14] concerns the target T2, Peroxisome proliferator-activated receptor delta (Mus musculus) (UniProt P35396).
T2 sequence (whole entry): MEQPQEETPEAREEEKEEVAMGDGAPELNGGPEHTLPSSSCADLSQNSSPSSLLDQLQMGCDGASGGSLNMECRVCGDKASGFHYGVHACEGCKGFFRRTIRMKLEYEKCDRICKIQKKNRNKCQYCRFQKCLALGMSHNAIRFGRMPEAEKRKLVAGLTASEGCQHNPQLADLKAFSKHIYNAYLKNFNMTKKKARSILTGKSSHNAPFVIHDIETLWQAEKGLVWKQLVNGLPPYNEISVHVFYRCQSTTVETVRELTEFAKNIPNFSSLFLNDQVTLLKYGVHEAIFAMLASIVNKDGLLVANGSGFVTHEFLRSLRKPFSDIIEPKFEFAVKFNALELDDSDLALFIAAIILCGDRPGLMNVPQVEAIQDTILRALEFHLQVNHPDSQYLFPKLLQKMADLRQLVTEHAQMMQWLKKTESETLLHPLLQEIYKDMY
Briefly: Activation of PPARdelta in mouse C2C12 cells assessed as induction of ANGPTL4 mRNA expression at 1 uM after 24 hrs by quantitative RT-PCR analysis. The class given is cell-based. The gist of the method:
(§6)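 Differentiated C2C12 myotubes (2% horse serum, 5 days) exposed 24 h with or without PPARδ agonist GW501516 (1 μM). mRNA quantified by SYBR green real-time RT-PCR, normalized to β-actin by delta-delta Ct, and expressed as fold induction vs vehicle; means ± SD of four determinants from one of two independent experiments; one-way ANOVA with Bonferroni.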

Assay [15] addresses T2, Peroxisome proliferator-activated receptor delta (Mus musculus). Briefly: Activation of PPARdelta in mouse C2C12 cells assessed as induction of FABP3 mRNA expression at 1 uM after 24 hrs by quantitative RT-PCR analysis. The class given is cell-based. The method in brief:
as §6

For assay [16] the target is unchanged. Briefly: Activation of PPARdelta in mouse C2C12 cells assessed as induction of CPT1A mRNA expression at 1 uM after 24 hrs by quantitative RT-PCR analysis. The class given is cell-based. The method in brief: as §6
Assay [17] shares this target. Briefly: Activation of PPARdelta in mouse C2C12 cells assessed as induction of FABP3 mRNA expression at 1 uM after 24 hrs in presence of GW501516 by quantitative RT-PCR analysis. The class given is cell-based. The gist of the method: as §6
For assay [18], the target named is T3, Retinoic acid receptor RXR-alpha (Homo sapiens, UniProt P19793).
T3 sequence (P19793 whole entry): T1 sequence (whole entry)
The description is as §1. The class given is cell-based. The method in brief:
as §2

Assay [19] addresses T1, Retinoic acid receptor RXR-alpha (Homo sapiens). Briefly: Agonist activity at human RXR-alpha expressed in HEK293 cells coexpressing with pCMX-beta-gal at 10 uM after 24 to 48 hrs by luciferase reporter gene assay in presence of PA452 pan-antagonist. The class given is cell-based. The gist of the method: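 RXRα reporter in HEK293: cotransfected with RXRα expression vector, luciferase reporter and pCMX-β-gal. Eight hours after transfection, cells were treated with test compound at 10 μM with or without the RXR pan-antagonist PA452 (10 μM). Luciferase was normalized to β-galactosidase. Means ± SD of three determinants; representative of three experiments; one-way ANOVA with Bonferroni's t-test.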

For assay [20] the target is unchanged. Briefly: Binding affinity to RXRalpha (unknown origin) by receptor-SRC1 cofactor complex formation assay. The gist of the method:
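Ligand-dependent binding of RXR isotype to coactivator SRC-1 in an NR cofactor kit, detected with HRP-conjugated anti-RXR antibody at OD450. The full agonist CD3254 defined 100% and vehicle 0%. Efficacy was taken as maximum B/Bmax% and potency as EC50.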

In the case of `C=CCc1ccc(O)c(-c2ccc(O)c(CC=C)c2)c1`, the ED50 in [1] amounted to 11.8 µM.
With `CC(C)=CCc1cc([C@@H]2CC(=O)c3ccc(O)c(CC=C(C)C)c3O2)cc(CC=C(C)C)c1O`, in [2], the result was inactive.
With `CC/C=C\C/C=C\C/C=C\C/C=C\C/C=C\C/C=C\CCC(=O)O`, the ED50 in assay [1] amounted to 50 µM.
For the compound `CC(C)CCC[C@@H](C)CCC[C@@H](C)CCCC(C)CC(=O)O` (stereo partly specified), the ED50 in [1] was 3 µM.
`C=C(c1ccc(C(=O)O)cc1)c1cc2c(cc1C)C(C)(C)CCC2(C)C`: the result with RAW264.7 [3], in the assay with RAW264.7 [4], in the assay on F9 [5], in the assay with F9 [6], in the assay filed under Homo sapiens and with 3T3-L1 was Active. The result in assay [9], in [10], in assay [11], in assay [12], in assay [13] and in [14] was Active. In addition, the result in [15], in [16] and in assay [17] was Active. The result in assay [7] and in [8] was inactive.
For the compound `CC(C)=CCc1cc([C@@H]2CC(=O)c3ccc(O)c(CC=C(C)C)c3O2)cc2c1OC(C)(C)C(O)C2` (stereo partly specified), the Activity entry in [1] is “Dose-dependent effect”. For the same compound, the response in assay [18] was half-maximal at 0.78 µM (EC50). Also, the outcome in assay [19] and in assay [20] was inactive.
For `C=C1C(=O)O[C@H]2C[C@@H](C)[C@@H]3C=CC(=O)[C@@]3(C)[C@@H](OC(C)=O)[C@H]12`, the ED50 in assay [1] turned out to be 4.9 µM.
